Bioassay records as filed in PubChem.
IDH1 R132H inh: blocks human IDH1 R132H reductase activity. O75874. diaphorase/resazurin fluorescence, 60 min. inhibition, % at 10 µM. 0.18% of 70,000 active; in the data active = inhibition above about 34%
Target sequence (O75874 whole entry R132H): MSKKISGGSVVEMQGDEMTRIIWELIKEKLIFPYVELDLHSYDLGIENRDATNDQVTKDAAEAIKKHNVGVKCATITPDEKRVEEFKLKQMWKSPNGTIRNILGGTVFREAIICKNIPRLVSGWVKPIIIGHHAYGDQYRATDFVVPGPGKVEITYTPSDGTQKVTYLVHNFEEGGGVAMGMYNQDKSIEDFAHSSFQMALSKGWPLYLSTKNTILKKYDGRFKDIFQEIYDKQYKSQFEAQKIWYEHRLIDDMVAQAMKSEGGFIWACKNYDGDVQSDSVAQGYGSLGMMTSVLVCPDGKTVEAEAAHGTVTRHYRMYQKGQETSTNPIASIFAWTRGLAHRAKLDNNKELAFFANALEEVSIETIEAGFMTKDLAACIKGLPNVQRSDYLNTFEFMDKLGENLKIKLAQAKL
T cruzi growth: inhibitors of T. cruzi proliferation | T. cruzi beta-gal in NIH3T3, GalScreen luminescence, 90 h | inhibition, % at 8.34 µM | 5.9% of 77,000 active;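 active = mean inhibition above about 93%, with at least 55% of replicates each passing it, limit read from the data, passing the limit was not always enough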
Pf Dd2 growth: inhibitors of Plasmodium falciparum Dd2 growth. P. falciparum Dd2 growth, SYBR Green, 72 h; hits give low values. activity change, % at 10 µM. 2.3% of 94,000 active. AID 1159554; in the data active = activity change below about -80%
GASC1 inh: blocks human GASC-1 (KDM4C) demethylase activity | GST-KDM4C 2-372, H3K9me3 peptide, LANCE TR-FRET | inhibition, % at 12.5 µM | 0.15% of 96,000 active | AID 720574;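 active = mean replicate inhibition above about 25%, with at least 55% of replicates also reaching it, limit read from the data, passing the limit was not always enough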
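Compound: one test concentration per compound; Material: GST-GASC-1 enzyme fragment 2-372; Amount: GASC-1 enzyme at 10 nM final in reaction; Also added: H3K9me3 peptide substrate, Fe(II), 2-oxoglutarate; Technique: LANCE TR-FRET; Times: 30 min demethylation and 1 h detection at room temperature.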
Numbers stand for hits; . = inactive; / = not tested or not shown. A selection: hits, their analogues and other compounds. The true share with any hit is near 5.8%.

SMILES	IDH1 R132H inh	T cruzi growth	Pf Dd2 growth	GASC1 inh
C[C@H]1CN([C@@H](C)CO)C(=O)c2ccccc2-c2ccccc2CO[C@@H]1CN(C)Cc1ccc(C(F)(F)F)cc1	/	/	.	.
Cc1ccc(S(=O)(=O)N(C)C[C@H]2Oc3cc(C#Cc4ccncc4)ccc3S(=O)(=O)N([C@H](C)CO)C[C@@H]2C)cc1	.	.	-81	.
O=C(C1CCC1)N1CCCCN2[C@H](CO)[C@@H](c3ccc(C#CC4(O)CCCC4)cc3)[C@@H]2C1	/	.	.	.
COc1ccc2c3c(n(C)c2c1)[C@@H](CO)N(C(=O)Nc1ccc(F)cc1)CC31CN(C(=O)c2ccccc2F)C1	/	/	-92	.
CCCNC(=O)N1CC2(CN(Cc3ccc(OC)cc3)C2)c2c(n(C)c3cc(OC)ccc23)[C@H]1CO	/	/	-81	.
O=S(=O)(N[C@H]1CC[C@H](CCn2cc(Cc3ccccc3)nn2)O[C@H]1CO)c1ccccc1F	.	.	.	34
COc1ccc(C#Cc2ccc([C@@H]3[C@@H](CO)N4C(=O)CN(C(=O)c5ccccc5)C[C@H]34)cc2)cc1	/	/	-87.0	.
COc1ccccc1C#Cc1ccc2c(c1)O[C@@H](CN(C)Cc1cccnc1)[C@H](C)CN([C@@H](C)CO)S2(=O)=O	/	/	-83.4	.
C[C@H](CO)N1C[C@H](C)[C@@H](CN(C)Cc2ccc(-c3ccccc3)cc2)Oc2c(NC(=O)CCCCCC(=O)Nc3ccccc3N)cccc2C1=O	.	/	-87	.
Cc1ccnc(NC(c2ccc([N+](=O)[O-])cc2)c2ccc3ccc(C)nc3c2O)c1 (stereo not given)	.	/	/	/
N#C/C(=C(\O)COc1ccccc1)c1nc2ccccc2[nH]1	.	/	/	/
C[C@@H]1CN([C@@H](C)CO)C(=O)c2cccc(NC(=O)CCCCCC(=O)Nc3ccccc3N)c2O[C@@H]1CN(C)C(=O)Nc1cccc2ccccc12	/	/	-88	.
C[C@H](CO)N1C[C@H](C)[C@H](CN(C)CC2CC2)Oc2c(NC(=O)CCCCCC(=O)Nc3ccccc3N)cccc2C1=O	.	/	.	.
COCC(=O)N1CC2(C1)CN(Cc1cccc(Cl)c1)[C@@H](CO)c1[nH]c3cc(OC)ccc3c12	/	/	-92	.
CNC(=S)NCc1sc2ccccc2c1C	.	/	/	/
C[C@H](CO)N1C[C@H](C)[C@@H](CN(C)Cc2ccc(Oc3ccccc3)cc2)Oc2ccc(NC(=O)Nc3ccccc3)cc2C1=O	/	.	.	.
CO[C@@H]1CN(C)C(=O)c2ccc(NC(=O)Nc3ccc(C(F)(F)F)cc3)cc2OC[C@H](C)NC[C@H]1C	.	.	-95	.
C[C@@H]1CN([C@H](C)CO)C(=O)c2cc(NC(=O)CCCCCC(=O)Nc3ccccc3N)ccc2O[C@@H](C)CCCCO[C@H]1CN(C)Cc1ccc(Cl)c(Cl)c1	.	/	-91	.
C[C@@H]1CN([C@H](C)CO)C(=O)c2cc(NC(=O)CCCN(C)C)ccc2O[C@@H](C)CCCCO[C@@H]1CN(C)Cc1ccc(C(F)(F)F)cc1	.	.	-87	.
C[C@H](CO)N1C[C@H](C)[C@H](CN(C)Cc2ccc(C(F)(F)F)cc2)OCc2ccccc2-c2ccccc2C1=O	/	/	-84	.
Cc1cc(C)cc(N(CC(=O)Nc2c(C)cc(C)cc2C)S(C)(=O)=O)c1	.	/	/	/
C[C@H](O)C#Cc1cnc2c(c1)C(=O)N([C@@H](C)CO)C[C@@H](C)[C@@H](CN(C)C(=O)Cc1ccncc1)O2	.	/	-95.2	.
CC(C)C(=O)Nc1ccc2c(c1)C(=O)N(C)[C@@H]1CC[C@@H](CC(=O)NCc3ccc(F)cc3)O[C@H]1CO2	/	.	.	.
CN1C(=O)c2cc(NC(=O)c3cnccn3)ccc2OC[C@H]2O[C@@H](CC(=O)N[C@@H]3CCN(Cc4ccccc4)C3)CC[C@@H]21	/	/	.	.
C[C@@H]1CN([C@@H](C)CO)C(=O)c2c(c3ccccc3n2C)-c2ccccc2CO[C@@H]1CN(C)Cc1cccc(C(F)(F)F)c1	/	/	-90.5	.
SMILES	IDH1 R132H inh	T cruzi growth	Pf Dd2 growth	GASC1 inh
Cc1ccc(-c2noc(CN(C(=O)c3cccc([N+](=O)[O-])c3)C(C)C)n2)cc1	.	/	/	/
C[C@H](CO)N1C[C@H](C)[C@@H](CN(C)CC2CC2)Oc2ccc(NC(=O)Nc3ccc4c(c3)OCO4)cc2CC1=O	.	.	-82.9	.
N#C[C@H]1[C@@H](c2ccc(C#CCC3CCCC3)cc2)[C@H](CO)N1C(=O)c1ccccn1	/	100.8	.	.
C[C@H]1CN([C@@H](C)CO)S(=O)(=O)c2ccc(C#Cc3cccc(F)c3)cc2O[C@@H]1CN(C)C	71.4	.	.	55.2
C[C@@H]1CN([C@H](C)CO)C(=O)c2cccc(NC(=O)CCCCCC(=O)Nc3ccccc3N)c2O[C@@H]1CN(C)C(=O)Nc1ccc2c(c1)OCO2	/	/	-82	.
COc1ccc(S(=O)(=O)N(C)C[C@H]2OCCCC[C@H](C)Oc3ccc(NC(=O)Nc4cccc5ccccc45)cc3C(=O)N([C@@H](C)CO)C[C@H]2C)cc1	.	.	-83.5	.
CO[C@@H]1CN(C)C(=O)c2cc(NC(=O)c3ccc(Oc4ccccc4)cc3)ccc2OC[C@@H](C)NC[C@@H]1C	.	.	-92	.
C/C=C/c1ccc([C@@H]2[C@@H](CO)N(c3nc(-c4ccccc4)cs3)[C@H]2C#N)cc1	/	/	.	.
CCC(=O)N(C(=O)CC)c1cc2oc3ccccc3c2cc1OC	.	/	/	/
O=C(C1CCOCC1)N1C[C@H]2[C@@H](c3ccccc31)[C@H](CO)N2C(=O)Cc1ccccc1	/	.	.	29.4
CCC(C)C(O)C(C)(O)/C=C/C1=CC2=CC(=O)C(C)(O)C(O)C2CO1 (stereo not given)	.	/	/	/
C[C@@H]1CN([C@H](C)CO)C(=O)c2c(c3ccccc3n2C)-c2ccccc2CO[C@@H]1CN(C)Cc1ccc(Cl)c(Cl)c1	/	/	-85	.
OC[C@@H]1Nc2ccc(C#Cc3cccc(F)c3)cc2[C@H]2NCC[C@@H]12	/	/	-87.6	.
O=C(Nc1ccccc1F)N1CC(=O)N2[C@H](CO)[C@@H](c3ccc(-c4ccccc4)cc3)[C@H]2C1	/	/	-84	.
COc1ccc(OC)c(S(=O)(=O)N2CCC(C(=O)Nc3ccccc3F)CC2)c1	.	/	/	/
C[C@@H]1CN([C@H](C)CO)S(=O)(=O)c2ccc(C#Cc3ccccc3)cc2O[C@@H]1CN(C)S(C)(=O)=O	.	.	.	.
O=C(O)CCc1ccc(-c2cccs2)n1-c1cc(Cl)ccc1O	.	/	/	/
Cc1ccc(S(=O)(=O)N(C)C[C@H]2OCCCC[C@H](C)Oc3ccc(NC(=O)C4CCCCC4)cc3C(=O)N([C@@H](C)CO)C[C@@H]2C)cc1	.	.	-82	.
